In paper PMC5485419 (Theranostics, 2017):
In brackets after ≈: the same amount, converted by molar mass.

Assays:
In vitro release profile = format: physicochemical; details: non-gelled solution controls, 37 °C, PBS pH 7.4, dialysis bags
Procedure, shortened: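 Samples of 200 μL at 4 mg/ml (gels, non-gelled conjugate solutions and parent drug) were dialysed (MWCO 800-1000) against PBS pH 7.4 at 37 °C. The 200 μL release medium was sampled and refreshed at set times. Released conjugate was quantified by C18 HPLC (30 °C; acetonitrile/0.1 % TFA gradient; 1.0 mL/min) at 260 nm.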

[1] = tested on: IL-1 and TNFα production by FLS cells; assay: Determination of IL-1 and TNF-α in FLS cell supernatants; format: cell-based, rat; details: 0.355 mg/ml, 48 h, compared with the untreated control group
Procedure, shortened: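 Rat FLS cells, isolated from synovial tissue of adjuvant-arthritic rats, were seeded at 1×10^5/well in MEM with 10 % fetal calf serum (37 °C, 5 % CO2) and grown overnight. They were then exposed to test compound at 0.355 mg/ml for 48 h. Supernatant cytokines were measured by ELISA against untreated cells, in triplicate (n = 3), with one-way ANOVA.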

FLS cells = assay: Apoptosis detection in FLS cells; format: cell-based, rat; details: all at 0.4 mg/ml Ket, 48 h, versus untreated groups
Procedure, shortened: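 FLS cells were taken from arthritis-affected rat joints and grown in MEM with 10 % fetal calf serum at 37 °C under 5 % CO2. Cells were seeded at 1 × 10^6 per well, grown overnight, and exposed to the test compound (0.016-0.71 mg/ml) for 48 h. They were then trypsinised, washed, and resuspended at ∼1×10^6 cells/mL in annexin-binding buffer. Alexa Fluor 488 annexin V and PI were added for 15 min at room temperature before immediate flow cytometry.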

[2] = In vitro FLS cell toxicity assay; format: cell-based; details: Sprague Dawley, rat
Procedure, shortened: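 FLS cells from adjuvant-arthritic rat joints, in MEM with 10 % fetal calf serum at 37 °C and 5 % CO2, were seeded at 1.0×10^5/well and grown overnight. Cells were treated with six concentrations for 48 h, then given 20 µl MTT (5 mg/ml) for 4 h. Formazan was dissolved in DMSO and A490 read. Viability is relative to untreated cells, in triplicate; IC50 was read from the curves.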

COX-1 (ovine) = biological target: T1, COX-1 (ovine) (Ovis aries, UniProt P05979); assay: COX Fluorescent Inhibitor Screening Assay, COX-1; format: biochemical
T1 sequence (P05979 25-600): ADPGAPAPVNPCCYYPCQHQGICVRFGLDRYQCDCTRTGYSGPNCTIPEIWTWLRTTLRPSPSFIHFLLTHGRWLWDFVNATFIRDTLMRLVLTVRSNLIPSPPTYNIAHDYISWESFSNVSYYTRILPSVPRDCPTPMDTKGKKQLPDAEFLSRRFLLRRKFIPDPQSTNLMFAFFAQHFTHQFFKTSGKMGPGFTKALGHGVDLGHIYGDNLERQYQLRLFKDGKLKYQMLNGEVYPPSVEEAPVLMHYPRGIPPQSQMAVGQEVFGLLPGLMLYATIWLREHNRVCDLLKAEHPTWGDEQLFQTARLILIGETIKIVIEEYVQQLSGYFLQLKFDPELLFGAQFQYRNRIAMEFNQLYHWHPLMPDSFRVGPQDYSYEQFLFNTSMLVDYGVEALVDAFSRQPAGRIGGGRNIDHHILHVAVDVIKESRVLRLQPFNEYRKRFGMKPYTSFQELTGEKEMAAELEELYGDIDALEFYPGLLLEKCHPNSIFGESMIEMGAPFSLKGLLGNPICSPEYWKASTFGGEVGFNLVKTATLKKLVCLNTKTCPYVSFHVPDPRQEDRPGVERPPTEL
Procedure, shortened: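 The kit's peroxidase read-out was used: PGG2 converts ADHP to resorufin, read at excitation 530-540 nm and emission 585-595 nm. Ovine COX-1 was mixed with inhibitor, heme, fluorometric substrate and assay buffer. Arachidonic acid started the reaction, and plates were read exactly 2 min later at room temperature. No-enzyme blanks and no-inhibitor controls were included, and each compound was run in triplicate.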

## C[C@H](C(=O)O)c1cccc(C(=O)c2ccccc2)c1 [(S)-Ket, (S)-Ketoprofen]
In vitro release profile
  Time of drug release from solution: within a few hours
[1]
  IL-1 production by FLS cells: trace amounts
  TNFα production by FLS cells: comparatively lower amount
FLS cells
  Extent of apoptosis in FLS cells: greater degree of cell death than untreated groups
[2]
  IC50 at 48 h: 159 µg/mL (≈ 625 µM)
COX-1 (ovine)
  IC50: 5.1 µM
